Measurements from ChEMBL document CHEMBL1123102, “Synthesis and anthelmintic activity of 5(6)-(benzimidazol-2-ylcarbamoyl) and (4-substituted piperazin-1-yl)benzimidazoles” (1985).

Experiments:
[1] = system: Rattus norvegicus; test: Antitapeworm activity evaluated as reduction of worms with scolices against Hymenolepis nana in rat ( dose 400 mg/kg X 3) administered orally; type: functional; conditions: route oral
Procedure, shortened: (§1)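 Newly weaned male albino rats (Freiburg strain, 25–30 g) were infected orally with 200 viable H. nana ova. Those passing eggs on day 17 were treated orally, 3–5 per group, three daily doses after a 5–6 h fast. Rats were fasted again on day 3 of treatment and sacrificed. Worms with scolices and worm-free animals were scored.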

[2] = system: Rattus norvegicus; test: Antitapeworm activity evaluated as(percent animal freed of worms) against Hymenolepis nana in rat (dose 400 mg/kg X 3)administered orally; type: functional; conditions: route oral; procedure, shortened: as §1
[3] = system: Rattus norvegicus; test: Antifilarial activity evaluated as (persistance of microfilaricidal effect) against Litomosoides carinii in Coton rat, at a dose (30 mg/kg X 5) administered intraperitoneally; type: functional
Procedure, shortened: (§2)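 Cotton rats (Sigmodon hispidus) infected with L. carinii by vector mite (Liponyssus bacoti) transmission. Animals with ≥250 microfilariae per 5 µL blood after prepatency were used, 3–4 per experiment. Drug was given i.p. in water or Tween 80 suspension daily for 5 days. Blood smears were read weekly up to 6 weeks. Adult worms were examined at sacrifice on day 42.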

[4] = system: Rattus norvegicus; test: Antifilarial activity evaluated as (percent death of adult worms on day 42) against Litomosoides carinii in Coton rat, at a dose (30 mg/kg X 5) administered intraperitoneally; type: functional
Procedure, shortened: (§3)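 Cotton rats (Sigmodon hispidus) were infected with L. carinii through the vector Liponyssus bacoti. At the end of the prepatent period, animals with at least 250 microfilariae per blood sample were selected, 3–4 per experiment. Drug in water or Tween 80 suspension was given ip daily for 5 days. Blood smears were taken weekly up to 6 weeks. On day 42, animals were killed and the condition of adult male and female worms assessed.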

[5] = system: Rattus norvegicus; test: Antifilarial activity evaluated as (percent reduction of microfilariae) against Litomosoides carinii in Coton rat, at a dose (30 mg/kg X 5) administered intraperitoneally; type: functional; procedure, shortened: as §2
[6] = system: Rattus norvegicus; test: Antitapeworm activity evaluated as(percent animal freed of worms) against Hymenolepis nana in rat (dose 250 mg/kg X 3)administered orally; type: functional; conditions: route oral; procedure, shortened: as §1
[7] = system: Rattus norvegicus; test: Antitapeworm activity evaluated as reduction of worms with scolices against Hymenolepis nana in rat ( dose 250 mg/kg X 3) administered orally; type: functional; conditions: route oral; procedure, shortened: as §1
[8] = system: Rattus norvegicus; test: Antitapeworm activity evaluated as(percent animal freed of worms) against Hymenolepis nana in rat ( dose 250 mg/kg X 3)administered orally; type: functional; conditions: route oral; procedure, shortened: as §1
[9] = system: Rattus norvegicus; test: Antitapeworm activity evaluated as reduction of worms with scolices against Hymenolepis nana in rat (dose 50 mg/kg X 3)administered orally; type: functional; conditions: route oral; procedure, shortened: as §1
[10] = system: Rattus norvegicus; test: Antitapeworm activity evaluated as(percent animal freed of worms) against Hymenolepis nana in rat (dose 50 mg/kg X 3)administered orally; type: functional; conditions: route oral; procedure, shortened: as §1
[11] = system: Rattus norvegicus; test: Antitapeworm activity evaluated as reduction of worms with scolices against Hymenolepis nana in rat (dose 100 mg/kg X 3)administered orally; type: functional; conditions: route oral; procedure, shortened: as §1
[12] = system: Rattus norvegicus; test: Antitapeworm activity evaluated as (percent animal freed of worms) against Hymenolepis nana in rat (dose 100 mg/kg X 3)administered orally; type: functional; conditions: route oral; procedure, shortened: as §1
[13] = system: Rattus norvegicus; test: Antitapeworm activity evaluated as reduction of worms with scolices against Hymenolepis nana in rat (dose 250 mg/kg X 3) administered orally; type: functional; conditions: route oral; procedure, shortened: as §1
[14] = system: Rattus norvegicus; test: Antifilarial activity evaluated as (persistance of microfilaricidal effect)against Litomosoides carinii in Cotton rat, at a dose (30 mg/kg X 5) administered intraperitoneally; type: functional; procedure, shortened: as §2
[15] = system: Rattus norvegicus; test: Antitapeworm activity evaluated as reduction of worms with scolices against Hymenolepis nana in rat ( dose 250 mg/kg X3 )administered orally; type: functional; conditions: route oral; procedure, shortened: as §1
[16] = system: Rattus norvegicus; test: Antifilarial activity evaluated as (percent death of adult worms on day 42) against Litomosoides carinii in Cotton rat, at a dose (30 mg/kg X 5) administered intraperitoneally; type: functional; procedure, shortened: as §3
[17] = system: Rattus norvegicus; test: Antifilarial activity evaluated as (percent reduction of microfilariae) against Litomosoides carinii in Coton rat, at a dose (6 mg/kg X 5) administered intraperitoneally; type: functional; procedure, shortened: as §2
[18] = system: Rattus norvegicus; test: Antifilarial activity evaluated as (percent death of adult worms on a day 42) against Litomosoides carinii in Coton rat, at a dose (6 mg/kg X 5) administered intraperitoneally; Nil; type: functional, organism-based; procedure, shortened: as §3
[19] = system: Rattus norvegicus; test: Antifilarial activity evaluated as (persistance of microfilaricidal effect)against Litomosoides carinii in Coton rat, at a dose (6 mg/kg X 5)administered intraperitoneally; type: functional; procedure, shortened: as §2

COC(=O)Nc1nc2cc(C(=O)c3ccccc3)ccc2[nH]1 [MEBENDAZOLE]
Reduction [1]: 0%
Reduction [2]: 0%

CCN(CC)C(=O)N1CCN(c2ccc3[nH]c(NC(=O)OC)nc3c2)CC1
Activity [3]: 42
Death [4]: 100%
Removal [5]: >95%
Reduction [6]: 100%
Reduction [7]: 100%

COC(=O)Nc1nc2cc(N3CCN(C(=O)c4ccccc4)CC3)ccc2[nH]1
Reduction [8]: 100%
Reduction [9]: 100%
Reduction [10]: 85%
Reduction [11]: 100%
Reduction [12]: 100%
Reduction [13]: 100%

COC(=O)Nc1nc2cc(N3CCN(C(=O)c4ccco4)CC3)ccc2[nH]1
Removal [5]: >90%
Activity [14]: 42
Reduction [6]: 100%
Reduction [15]: 100%
Death [16]: 90%

CCN(CC)C(=O)N1CCN(C)CC1 [DIETHYLCARBAMAZINE]
Removal [17]: >95%
Death [18]: Nil
Activity [19]: 7
